Test [1] addresses T1, Hydroxycarboxylic acid receptor 3 (Homo sapiens, UniProt P49019). Description: Agonist activity at human GPR109b […] assessed as decrease in intracellular cAMP level upto 50 uM by HTRF assay. It counts as functional, cell-based.
The target of test [2] is T1, Hydroxycarboxylic acid receptor 3. Description: Agonist activity at human GPR109b expressed in human adipocytes assessed as decrease in intracellular cAMP level by HTRF assay. Type of test: functional, cell-based. In outline:
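Whole-cell cAMP Dynamic2 HTRF assay at GPR109b. Results are given as pEC50, the negative log of molar EC50, with log SD errors and n in parentheses. Compounds with no response are marked not active. Efficacy is judged relative to niacin.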
(In general: cAMP levels reflect the balance of adenylyl cyclase and phosphodiesterase activity.)

Test [3] relates to Rattus norvegicus. Briefly: Reduction in 4-fluoro-5-methyl-pyrazole-3-carboxylic acid-induced plasma free fatty acid level in fasted male Sprague-Dawley rat at 1 mg/kg. Further details: dose 1 mg/kg. It counts as functional, organism-based. Put shortly:
(§1)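 Fasted male Sprague–Dawley rats dosed orally at 0.1, 1 or 10 mg/kg. Plasma free fatty acid levels are followed over time, with 10 mg/kg oral niacin as the comparator.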

Test [4] concerns Rattus norvegicus. Description: Reduction in 4-fluoro-5-methyl-pyrazole-3-carboxylic acid-induced plasma free fatty acid level in fasted male Sprague-Dawley rat at 10 mg/kg. It counts as functional, organism-based. More on the design: dose 10 mg/kg. In outline:
as §1

Test [5] deals with Mus musculus. Briefly: Effect on cutaneous flushing response in C57BL/6 mouse at 100 mg/kg. It counts as functional, organism-based. Further details: dose 100 mg/kg. In outline:
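Male C57 Bl/6 mice given 100 mg/kg. Cutaneous vasodilation is measured as a surrogate for flushing.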

Active and inactive are the calls of the source. The calls are words filed in the database; no cut-off is given here.

We go through 27 compounds from ChEMBL document CHEMBL1137460, “Fluorinated pyrazole acids are agonists of the high affinity niacin receptor GPR109a” (Bioorg Med Chem Lett, 2007).

T1 sequence (P49019 whole entry): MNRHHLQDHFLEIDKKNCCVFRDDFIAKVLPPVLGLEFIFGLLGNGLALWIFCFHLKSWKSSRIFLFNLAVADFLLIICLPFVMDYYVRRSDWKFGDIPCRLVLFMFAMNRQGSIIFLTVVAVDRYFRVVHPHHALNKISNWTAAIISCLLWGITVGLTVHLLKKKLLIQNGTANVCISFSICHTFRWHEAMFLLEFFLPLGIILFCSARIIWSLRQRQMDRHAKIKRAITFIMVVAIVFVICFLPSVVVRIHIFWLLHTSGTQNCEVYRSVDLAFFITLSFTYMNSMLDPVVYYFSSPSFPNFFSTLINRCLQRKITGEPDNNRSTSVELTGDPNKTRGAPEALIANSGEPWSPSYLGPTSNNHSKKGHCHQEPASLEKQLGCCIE

With `O=C(O)c1cc(C2CC2)n[nH]1`, the result in test [1] and in test [2] was inactive. Consider `Cc1[nH]nc(C(=O)O)c1F`, for which the result in test [1] and in test [2] was inactive. Also, the outcome in test [3], in test [4] and in test [5] was Active. Take `Cc1[nH]nc(C(=O)O)c1Cl`: the result in test [1] and in test [2] was inactive.

On to `O=C(O)c1cccnc1` [NIACIN], for which the EC50 in test [2] (read-out: Log EC50 (converted)) is 75.9 µM. Consider `O=C(O)c1n[nH]c(C2CC2)c1F`, for which the result in test [1] and in test [2] was inactive. As to `CCc1cc(C(=O)O)[nH]n1`, the outcome in test [1] and in test [2] was inactive. As for `CCCCc1[nH]nc(C(=O)O)c1F`, the outcome in test [1] and in test [2] was inactive. As for `CCCCc1[nH]nc(C(=O)O)c1Br`, the result in test [1] and in test [2] was inactive. For the compound `CCCCc1cc(-c2nnn[nH]2)n[nH]1`, the EC50 in test [2] (read-out: Log EC50 (converted)) is 7.59 µM. `Cc1[nH]nc(-c2nnn[nH]2)c1F`: the result in test [1] and in test [2] was inactive.

Take `O=C(O)c1cc(C2CCC2)n[nH]1`: the result in test [1] and in test [2] was inactive. With `CCCc1cc(C(=O)O)n[nH]1`, the result in test [1] and in test [2] was inactive. As to `CCCc1cc(-c2nnn[nH]2)n[nH]1`, the EC50 is 860 µM in test [2] (read-out: EC50) and 0.724 µM in test [2] (read-out: Log EC50 (converted)). On to `CCc1[nH]nc(-c2nnn[nH]2)c1F`, for which the EC50 in test [2] (read-out: Log EC50 (converted)) was 12.3 µM. Turning to `CCCCCc1cc(C(=O)O)[nH]n1`, in test [2] (read-out: Log EC50 (converted)), the EC50 is 18.6 µM.

Turning to `c1cc(-c2nnn[nH]2)n[nH]1`, the outcome in test [1] was inactive. For the compound `O=C(O)c1cc[nH]n1`, the result in test [1] and in test [2] was inactive. With `CCCCc1cc(C(=O)O)n[nH]1`, the half-maximal effective concentration (EC50) in test [2] (read-out: Log EC50 (converted)) was 11.7 µM. Regarding `Cc1cc(C(=O)O)n[nH]1`, the result in test [1] and in test [2] was inactive.

Turning to `Cc1cc(-c2nnn[nH]2)n[nH]1`, the outcome in test [1] was inactive. `CC(C)c1cc(-c2nnn[nH]2)n[nH]1`: the result in test [1] was inactive. For `c1c(-c2nnn[nH]2)n[nH]c1C1CC1`, the EC50 is 3.6 µM in test [2] (read-out: EC50) and 3.24 µM in test [2] (read-out: Log EC50 (converted)). For `CC(C)c1cc(C(=O)O)n[nH]1`, the EC50 in test [2] (read-out: Log EC50 (converted)) was 41.7 µM. On to `CCCCc1[nH]nc(-c2nnn[nH]2)c1F`, for which the outcome in test [1] and in test [2] was inactive.

For the compound `CCc1[nH]nc(C(=O)O)c1C`, the result in test [1] and in test [2] was inactive. On to `Fc1c(-c2nnn[nH]2)n[nH]c1C1CC1`, for which the outcome in test [1] and in test [2] was inactive. As to `CCc1[nH]nc(C(=O)O)c1F`, the result in test [1] and in test [2] was inactive.

The term EC50 denotes the midpoint of the concentration-response curve.
